Measured values from different studies.

O=C(O)c1ccc2c(c1)nc(NCc1ccccc1)c1ncccc12 — Papp (PAMPA; 5 h; pH 7.4): 6.53 ×10⁻⁶ cm/s
C[C@H](Nc1ccnc(Nc2cccc(-c3cccnc3)c2)n1)C(=O)O — Papp (PAMPA; 50 nM; 30 min): 9.7 ×10⁻⁶ cm/s
COc1ccc(C(CO)Nc2ncnc3sc(-c4ccccc4)cc23)cc1 (stereo not shown) — Papp (PAMPA): 240 ×10⁻⁶ cm/s
CO[C@H]1CNC[C@@H](OCC2CCC(F)(F)CC2)[C@@H]1Nc1ncc(-c2cncc(C)c2)c2cc(C)c(=O)[nH]c12 — Papp (PAMPA; pH 7.4): 19 ×10⁻⁶ cm/s
COC(=O)c1cccc(-c2cccc(Nc3nccc(NC4CCCCC4)n3)c2)c1 — Papp (PAMPA; 50 nM; 30 min): 76.9 ×10⁻⁶ cm/s
O=C(O)c1ccc2c(c1)nc(NCc1ccccc1)c1ncncc12 — Papp (PAMPA; 5 h; pH 7.4): 2.79 ×10⁻⁶ cm/s
CC(C)Nc1ccnc(Nc2cccc(C(C)(C)C)c2)n1 — Papp (PAMPA; 50 nM; 30 min): 1600 ×10⁻⁶ cm/s
C[C@@H](NC(=O)[C@@H](CC(=O)N1CCC(N2CCCCC2)CC1)N1C(=O)[C@@H](N2C(=O)OC[C@@H]2c2ccccc2)[C@H]1/C=C/c1cccc(I)c1)c1ccccc1 — Papp (PAMPA-BBB; 25 µg/mL; 18 h; pH 7.4): 2 to 4 ×10⁻⁶ cm/s
N=c1c2c(-c3ccccc3)c(-c3ccccc3)n(Cc3ccc(OC(F)(F)F)cc3)c2ncn1[C@H]1CC[C@H](O)CC1 — Papp (PAMPA; 50 µM; 30 min): 1250 ×10⁻⁶ cm/s
O=c1[nH]c2scc(-c3ccccc3)c2c(=O)n1O — Papp (PAMPA; 10 µM; 5 h): 0.4 ×10⁻⁶ cm/s
c1ccc(-c2nc(NCc3ccco3)c3ccccc3n2)nc1 — Papp (PAMPA; 10 µM; 3 h; pH 7.4): 22.8 ×10⁻⁶ cm/s
COc1ccc(Cn2c(-c3ccccc3)c(-c3ccccc3)c3c(=N)n(CC4CCOCC4)cnc32)cc1 — Papp (PAMPA; 50 µM; 30 min): 1270 ×10⁻⁶ cm/s
c1cncc(-c2cccc(Nc3nccc(NC4CCNCC4)n3)c2)c1 — Papp (PAMPA; 50 nM; 30 min): 8.2 ×10⁻⁶ cm/s
c1ccc(-c2nc(N3CCC(c4ccccn4)C3)c3ccccc3n2)nc1 (stereo not shown) — Papp (PAMPA; 10 µM; 3 h; pH 7.4): 22.6 ×10⁻⁶ cm/s
O=c1[nH]c2sc3c(c2c(=O)n1O)CCNC3 — Papp (PAMPA; 10 µM; 5 h): 0.07 ×10⁻⁶ cm/s
Cc1cccnc1CNc1nc(-c2ccccn2)nc2ccccc12 — Papp (PAMPA; 10 µM; 3 h; pH 7.4): 27.1 ×10⁻⁶ cm/s
N=c1c2c(-c3ccccc3)c(-c3ccccc3)n(Cc3ccc(S(N)(=O)=O)cc3)c2ncn1C1CCOCC1 — Papp (PAMPA; 50 µM; 30 min): 1 ×10⁻⁶ cm/s
O=C(CNc1cccc(OC(F)(F)F)c1)NC12CC3CC(CC(C3)C1)C2 — Papp (PAMPA; 16 h): 3.5 ×10⁻⁶ cm/s
Cc1sc2c(=O)n(O)c(=O)[nH]c2c1C — Papp (PAMPA; 10 µM; 5 h): 0.5 ×10⁻⁶ cm/s
CC[C@H](C)[C@@H]1NC(=O)[C@@H](Cc2ccccc2)OC(=O)CNC(=O)[C@H]([C@@H](C)CC)NC(=O)[C@@H](Cc2ccccc2)OC(=O)CNC1=O — Papp (PAMPA): 47 ×10⁻⁶ cm/s
c1ccc(-c2nc(NCCn3ccnc3)c3ccccc3n2)nc1 — Papp (PAMPA; 10 µM; 3 h; pH 7.4): 8.4 ×10⁻⁶ cm/s
CN(C)CCn1cnc2c(c(-c3ccccc3)c(-c3ccccc3)n2Cc2ccccc2)c1=N — Papp (PAMPA; 50 µM; 30 min): 1360 ×10⁻⁶ cm/s
CC(C)NCC(O)COc1cccc2ccccc12 (stereo not shown) — Papp (PAMPA-BBB; 0.5 µM; 4 h; pH 7.4): 4.82 ×10⁻⁶ cm/s
N=c1c2c(-c3ccccc3)cn(Cc3ccccc3)c2ncn1CCO — Papp (PAMPA; 50 µM; 30 min): 1270 ×10⁻⁶ cm/s
CC(C)Nc1ccnc(Nc2cccc(-c3ccccn3)c2)n1 — Papp (PAMPA; 50 nM; 30 min): 2010 ×10⁻⁶ cm/s
Cc1nc2n(c(=O)c1CCN1CCC(c3noc4cc(F)ccc34)CC1)CCCC2 — Papp (PAMPA-BBB; 50 µM; 16 h; pH 7.4): 15.5 ×10⁻⁶ cm/s
CC(C)[C@@H]1NC(=O)[C@@H](Cc2ccccc2)OC(=O)CN(C)C(=O)[C@H](C(C)C)NC(=O)[C@@H](Cc2ccccc2)OC(=O)CN(C)C1=O — Papp (PAMPA): 56 ×10⁻⁶ cm/s
CCN1CC(=O)NC(CC(C)C)C(=O)N(C)C(C)C(=O)NC(CC(C)C)C(=O)N2CCCC2C(=O)N(CC2CCCCC2)CC(=O)NC(CC(C)C)C(=O)N(C)C(C)C(=O)NC(Cc2ccccc2)C(=O)N2CCCC2C1=O (stereo not shown) — Papp (PAMPA): 18 ×10⁻⁶ cm/s
CCN1CCc2c(sc3[nH]c(=O)n(O)c(=O)c23)C1 — Papp (PAMPA; 10 µM; 5 h): 0.08 ×10⁻⁶ cm/s
Cn1c(=O)c2c(ncn2C)n(C)c1=O — Papp (PAMPA; 200 µM; 5 h): 6.85 ×10⁻⁶ cm/s
CNc1ccnc(Nc2cccc(-c3cccnc3)c2)n1 — Papp (PAMPA; 50 nM; 30 min): 2250 ×10⁻⁶ cm/s
CCn1ccc2nc(-c3ccccn3)nc(N3CCC(c4ccccn4)C3)c21 (stereo not shown) — Papp (PAMPA; 10 µM; 3 h; pH 7.4): 21 ×10⁻⁶ cm/s
c1cncc(-c2cccc(Nc3nccc(NC4CCOCC4)n3)c2)c1 — Papp (PAMPA; 50 nM; 30 min): 1840 ×10⁻⁶ cm/s
COc1ccc(Nc2nc(-c3ccccn3)nc3ccccc23)cc1 — Papp (PAMPA; 10 µM; 3 h; pH 7.4): 36.3 ×10⁻⁶ cm/s
O=c1[nH]c2sccc2c(=O)n1O — Papp (PAMPA; 10 µM; 5 h): 0.08 ×10⁻⁶ cm/s
COc1cc(CN2CCc3c(cc(Cn4ccnc4C)cc3-c3cn(C)nc3C(F)(F)F)C2=O)cc(OC)c1 — Papp (PAMPA; 100 µM; 5 h; pH 7.4): 5.3 ×10⁻⁶ cm/s
c1ccc(-c2nc(N3CCC(c4ccccn4)C3)c3ccccc3n2)cc1 (stereo not shown) — Papp (PAMPA; 10 µM; 3 h; pH 7.4): 42.4 ×10⁻⁶ cm/s
Cc1c(C)n(Cc2ccccc2)c2ncn(C3CCOCC3)c(=N)c12 — Papp (PAMPA; 50 µM; 30 min): 1680 ×10⁻⁶ cm/s
Cc1csc2[nH]c(=O)n(O)c(=O)c12 — Papp (PAMPA; 10 µM; 5 h): 0.2 ×10⁻⁶ cm/s
C[C@@H](NC(=O)[C@@H](CC(=O)N1CCC(N2CCCCC2)CC1)N1C(=O)[C@@H](N2C(=O)OC[C@@H]2c2ccccc2)[C@H]1/C=C/c1cccc(F)c1)c1ccccc1 — Papp (PAMPA-BBB; 25 µg/mL; 18 h; pH 7.4): > 4 ×10⁻⁶ cm/s
CC(C)Nc1ccnc(Nc2ccccc2-c2ccccc2)n1 — Papp (PAMPA; 50 nM; 30 min): 2360 ×10⁻⁶ cm/s
O=c1[nH]c2cc(-c3ccc(F)cc3)sc2c(=O)n1O — Papp (PAMPA; 10 µM; 5 h): 0.6 ×10⁻⁶ cm/s
Fc1cccc(F)c1-c1nc(N2CCC(c3ccccn3)C2)c2ccccc2n1 (stereo not shown) — Papp (PAMPA; 10 µM; 3 h; pH 7.4): 35.5 ×10⁻⁶ cm/s
